≈ marks a conversion by molar mass, not a printed value. Where “and” joins values, the source holds several entries; their conditions need not be identical. Equal values may be shown once. Calls of active or inactive are those of the source. The calls are words filed in the database; no cut-off is given here.

What all share (type): functional
Test [1] has as its system Enterovirus. Kind of test: In vitro anti-rhinovirus activity was measured as mean MIC for five serotypes, HRV-1A, -2, -22, -41, and -50. The gist of the method:
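Mean of plaque-reduction-assay MICs across five rhinovirus serotypes (HRV-1A, -2, -22, -41, -50), chosen to represent a range of sensitivity to this compound class.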

Test [2] relates to Enterovirus. The experiment in a line: (§1) In vitro anti-rhinovirus activity was measured as maximum testable levels - highest concentration of compound which causes no apparent effect on the cell monolayers.
For test [3], the system named is Enterovirus. The description is as §1. This is another data set of the same source.
Test [4] relates to Enterovirus. The experiment in a line: Minimum inhibitory concentration against rhinovirus serotype 15. To be noted: Enterovirus; read-out: MIC. The gist of the method:
(§2)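 Rhinovirus minimum inhibitory concentration (MIC) determined in a plaque reduction assay in cell culture, testing each serotype separately.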

Test [5] concerns Enterovirus. The experiment in a line: Minimum inhibitory concentration against rhinovirus serotype 1A. An outline of the steps:
as §2

Test [6] relates to Enterovirus. Kind of test: Minimum inhibitory concentration against rhinovirus serotype 30. The gist of the method:
as §2

Test [7] relates to Enterovirus. Kind of test: Minimum inhibitory concentration against rhinovirus serotype 41. An outline of the steps: as §2
The test system of test [8] is Enterovirus. The experiment in a line: Minimum inhibitory concentration against rhinovirus serotype 50. The gist of the method: as §2
The test system of test [9] is Enterovirus. The experiment in a line: Minimum inhibitory concentration against rhinovirus serotype 67. The gist of the method: as §2
For test [10], the system named is Enterovirus. The experiment in a line: Minimum inhibitory concentration against rhinovirus serotype 86. The gist of the method: as §2
Test [11] has as its system Enterovirus. Kind of test: Minimum inhibitory concentration against rhinovirus serotype 89. An outline of the steps: as §2
Test [12] deals with Enterovirus. The experiment in a line: Concentration required to inhibit 80 percent rhinovirus cell culture. An outline of the steps: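 MIC80 is the concentration that inhibits 80% of the rhinovirus serotypes tested. It is derived from per-serotype MICs measured by plaque reduction assay.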
The subject of test [13] is Enterovirus. The experiment in a line: Minimum inhibitory concentration against rhinovirus serotype 1B. To be noted: Enterovirus; read-out: MIC. An outline of the steps:
as §2

Test [14] has as its system Enterovirus. Kind of test: Minimum inhibitory concentration against rhinovirus serotype 21. The gist of the method: as §2
Test [15] concerns Enterovirus. Kind of test: Minimum inhibitory concentration against rhinovirus serotype 1B. An outline of the steps: as §2
In test [16] the test system is Enterovirus. The experiment in a line: Minimum inhibitory concentration against rhinovirus serotype 6. The gist of the method:
as §2

For test [17], the system named is Enterovirus. Kind of test: Minimum inhibitory concentration against rhinovirus serotype 25. An outline of the steps:
as §2

In the case of `CCc1cc(C2=NCCO2)cc(C)c1OCCCCCc1cc(C)no1`, the MIC with Enterovirus [1] came to 5.18 µM (≈ 1.85 µg/mL); in the test with Enterovirus [2] (Enterovirus, read-out: MIC), 35 µM (≈ 12.5 µg/mL).
Regarding `Cc1cc(CCCCCOc2c(Cl)cc(C3=NCCO3)cc2C(F)(F)F)on1`, the MIC with Enterovirus [3] is 0.5 µM (≈ 0.208 µg/mL); in the test on Enterovirus [1] it was 0.54 µM (≈ 0.225 µg/mL); in the test with Enterovirus [4], 0.4 µM (≈ 0.167 µg/mL); with Enterovirus [5], 0.2 µM (≈ 0.0834 µg/mL); in the test on Enterovirus [6] (Enterovirus, read-out: MIC) it was 0.2 µM (≈ 0.0834 µg/mL); against Enterovirus [7], 0.8 µM (≈ 0.333 µg/mL). Also, the MIC against Enterovirus [8] stood at 0.2 µM (≈ 0.0834 µg/mL); in the test on Enterovirus [9] (Enterovirus, read-out: MIC), 1 µM (≈ 0.417 µg/mL); in the test on Enterovirus [10] it was 1.3 µM (≈ 0.542 µg/mL); in the test with Enterovirus [11], 0.05 µM (≈ 0.0208 µg/mL). In the test on Enterovirus [12], this molecule came in with an MIC80 of 1.3 µM (≈ 0.542 µg/mL).
Consider `Cc1cc(CCCCCOc2c(Br)cc(C3=NCCO3)cc2[N+](=O)[O-])on1`, for which the MIC with Enterovirus [3] worked out at 1.2 µM (≈ 0.526 µg/mL); against Enterovirus [1], 1.16 µM (≈ 0.508 µg/mL); with Enterovirus [4] it was 0.5 µM (≈ 0.219 µg/mL); against Enterovirus [5], 0.1 µM (≈ 0.0438 µg/mL); in the test on Enterovirus [13], 0.3 µM (≈ 0.131 µg/mL); against Enterovirus [14], 0.6 µM (≈ 0.263 µg/mL). Moreover, the MIC was 0.5 µM (≈ 0.219 µg/mL) with Enterovirus [14] (Enterovirus, read-out: MIC); 0.2 µM (≈ 0.0877 µg/mL) in the test on Enterovirus [6] (Enterovirus, read-out: MIC); 1.6 µM (≈ 0.701 µg/mL) in the test on Enterovirus [7]; 0.2 µM (≈ 0.0877 µg/mL) against Enterovirus [8]; 0.03 µM (≈ 0.0131 µg/mL) against Enterovirus [11]; 0.7 µM (≈ 0.307 µg/mL) in the test on Enterovirus [15]. Further, the MIC80 in the test with Enterovirus [12] is 0.7 µM (≈ 0.307 µg/mL).
Regarding `Cc1cc(CCCCCOc2ccc(C3=NCCO3)cc2)on1`, the MIC in the test with Enterovirus [3] worked out at 5.2 µM (≈ 1.63 µg/mL); against Enterovirus [1] it was 5.16 µM (≈ 1.62 µg/mL); in the test with Enterovirus [2], 7 µM (≈ 2.2 µg/mL); in the test on Enterovirus [2] (Enterovirus, read-out: MIC) it was 9.9 µM (≈ 3.11 µg/mL); in the test with Enterovirus [4] it was 1.5 µM (≈ 0.472 µg/mL); with Enterovirus [5] it was 1.1 µM (≈ 0.346 µg/mL). Further, the MIC in the test with Enterovirus [14] (Enterovirus, read-out: MIC) was determined as 1.2 µM (≈ 0.377 µg/mL); in the test on Enterovirus [6] (Enterovirus, read-out: MIC), 0.3 µM (≈ 0.0943 µg/mL); in the test with Enterovirus [7] it was 15 µM (≈ 4.72 µg/mL); in the test with Enterovirus [16] it was 0.9 µM (≈ 0.283 µg/mL); with Enterovirus [16] (Enterovirus, read-out: MIC), 0.7 µM (≈ 0.22 µg/mL); with Enterovirus [9] (Enterovirus, read-out: MIC) it was 0.4 µM (≈ 0.126 µg/mL). Further, the MIC entry with Enterovirus [14] and in the test with Enterovirus [11] was “inactive” in each case. The molecule further registered an MIC80 against Enterovirus [12] of 7 µM (≈ 2.2 µg/mL).
For `Cc1cc(CCCCCOc2c(F)cc(C3=NCCO3)cc2F)on1`, the MIC came out at 2.7 µM (≈ 0.946 µg/mL) in the test on Enterovirus [3]; 2.69 µM (≈ 0.942 µg/mL) with Enterovirus [1]; 0.5 µM (≈ 0.175 µg/mL) in the test on Enterovirus [4]; 0.13 µM (≈ 0.0455 µg/mL) in the test with Enterovirus [5]; 0.08 µM (≈ 0.028 µg/mL) in the test on Enterovirus [14] (Enterovirus, read-out: MIC); 6.6 µM (≈ 2.31 µg/mL) in the test on Enterovirus [17]. Also, the MIC against Enterovirus [6] was 0.5 µM and 0.2 µM; in the test with Enterovirus [7], 2.3 µM (≈ 0.806 µg/mL); in the test with Enterovirus [8], 0.1 µM (≈ 0.035 µg/mL); in the test on Enterovirus [16] it was 1.1 µM (≈ 0.385 µg/mL); against Enterovirus [9], 0.1 µM (≈ 0.035 µg/mL); with Enterovirus [9] (Enterovirus, read-out: MIC) it was 0.12 µM (≈ 0.042 µg/mL). In the test with Enterovirus [12], this molecule came in with an MIC80 of 1.9 µM (≈ 0.666 µg/mL).
Take `Cc1cc(CCCCCOc2c(Cl)cc(C3=NCCO3)cc2[N+](=O)[O-])on1`: the MIC in the test on Enterovirus [3] was determined as 1.4 µM (≈ 0.551 µg/mL); with Enterovirus [1], 1.35 µM (≈ 0.532 µg/mL); with Enterovirus [4], 0.2 µM (≈ 0.0788 µg/mL); with Enterovirus [5], 0.07 µM (≈ 0.0276 µg/mL); in the test with Enterovirus [6] (Enterovirus, read-out: MIC), 0.05 µM (≈ 0.0197 µg/mL); against Enterovirus [7] it was 3 µM (≈ 1.18 µg/mL). Also, the MIC in the test on Enterovirus [8] came to 0.2 µM (≈ 0.0788 µg/mL); in the test with Enterovirus [9] (Enterovirus, read-out: MIC) it was 0.3 µM (≈ 0.118 µg/mL); in the test on Enterovirus [10], 0.4 µM (≈ 0.158 µg/mL); with Enterovirus [11], 0.02 µM (≈ 0.00788 µg/mL). Moreover, the MIC80 against Enterovirus [12] was 0.5 µM (≈ 0.197 µg/mL).
Turning to `Cc1cc(CCCCCOc2c(C)cc(C3=NCCO3)cc2C)on1`, the MIC with Enterovirus [3] came out at 0.8 µM (≈ 0.274 µg/mL); in the test on Enterovirus [1], 0.78 µM (≈ 0.267 µg/mL); in the test with Enterovirus [4], 0.4 µM (≈ 0.137 µg/mL); in the test on Enterovirus [5] it was 0.02 µM (≈ 0.00685 µg/mL); against Enterovirus [14] it was 0.5 µM (≈ 0.171 µg/mL); in the test with Enterovirus [14] (Enterovirus, read-out: MIC) it was 0.7 µM (≈ 0.24 µg/mL). The MIC was 0.2 µM (≈ 0.0685 µg/mL) in the test with Enterovirus [6] (Enterovirus, read-out: MIC); 1.6 µM (≈ 0.548 µg/mL) in the test on Enterovirus [7]; 0.2 µM (≈ 0.0685 µg/mL) with Enterovirus [8]; 1.2 µM (≈ 0.411 µg/mL) against Enterovirus [16]; 2.4 µM (≈ 0.822 µg/mL) in the test on Enterovirus [16] (Enterovirus, read-out: MIC); 0.05 µM (≈ 0.0171 µg/mL) with Enterovirus [10]. In the test on Enterovirus [12], this molecule had an MIC80 of 1.3 µM (≈ 0.445 µg/mL).
